Experiment [1] concerns the target Tyrosine-protein kinase CSK (Homo sapiens) (UniProt P41240). The experiment is described as follows: Inhibition of CSK assessed as residual activity at 10 uM by Cherenkov counting relative to control in presence of 20 uM ATP. An outline of the steps:
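Single-point profiling at 10 µM in a panel of 78 protein kinases. Kinase activity is expressed as a percentage relative to control assays without compound.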

The target in experiment [2] is MAP/microtubule affinity-regulating kinase 3 (Homo sapiens) (UniProt P27448). The experiment is described as follows: Inhibition of MARK3 assessed as residual activity at 10 uM by Cherenkov counting relative to control in presence of 5 uM ATP.
Chain of MAP/microtubule affinity-regulating kinase 3 (Homo sapiens) (P27448 whole entry, looked up): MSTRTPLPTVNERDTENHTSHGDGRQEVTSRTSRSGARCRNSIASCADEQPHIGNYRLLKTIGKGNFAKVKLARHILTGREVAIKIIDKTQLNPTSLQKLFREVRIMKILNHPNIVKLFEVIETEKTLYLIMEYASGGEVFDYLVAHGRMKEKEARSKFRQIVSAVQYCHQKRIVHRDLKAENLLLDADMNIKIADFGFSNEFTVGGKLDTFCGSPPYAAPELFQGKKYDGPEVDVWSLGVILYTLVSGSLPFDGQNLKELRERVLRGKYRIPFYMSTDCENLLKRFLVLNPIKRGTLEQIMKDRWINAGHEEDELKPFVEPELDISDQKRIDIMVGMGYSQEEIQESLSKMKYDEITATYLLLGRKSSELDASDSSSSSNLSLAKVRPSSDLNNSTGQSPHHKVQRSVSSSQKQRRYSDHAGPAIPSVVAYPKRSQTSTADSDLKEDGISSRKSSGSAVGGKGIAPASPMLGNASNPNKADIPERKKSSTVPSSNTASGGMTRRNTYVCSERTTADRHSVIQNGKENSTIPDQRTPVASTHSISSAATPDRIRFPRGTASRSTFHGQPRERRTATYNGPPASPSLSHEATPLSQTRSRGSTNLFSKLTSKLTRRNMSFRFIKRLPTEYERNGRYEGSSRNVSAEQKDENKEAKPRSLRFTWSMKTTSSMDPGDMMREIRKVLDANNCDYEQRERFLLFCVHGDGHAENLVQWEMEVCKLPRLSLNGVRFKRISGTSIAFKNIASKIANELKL
The target in experiment [3] is T1, Dual specificity tyrosine-phosphorylation-regulated kinase 3 (Homo sapiens) (UniProt O43781).
T1 sequence (whole entry): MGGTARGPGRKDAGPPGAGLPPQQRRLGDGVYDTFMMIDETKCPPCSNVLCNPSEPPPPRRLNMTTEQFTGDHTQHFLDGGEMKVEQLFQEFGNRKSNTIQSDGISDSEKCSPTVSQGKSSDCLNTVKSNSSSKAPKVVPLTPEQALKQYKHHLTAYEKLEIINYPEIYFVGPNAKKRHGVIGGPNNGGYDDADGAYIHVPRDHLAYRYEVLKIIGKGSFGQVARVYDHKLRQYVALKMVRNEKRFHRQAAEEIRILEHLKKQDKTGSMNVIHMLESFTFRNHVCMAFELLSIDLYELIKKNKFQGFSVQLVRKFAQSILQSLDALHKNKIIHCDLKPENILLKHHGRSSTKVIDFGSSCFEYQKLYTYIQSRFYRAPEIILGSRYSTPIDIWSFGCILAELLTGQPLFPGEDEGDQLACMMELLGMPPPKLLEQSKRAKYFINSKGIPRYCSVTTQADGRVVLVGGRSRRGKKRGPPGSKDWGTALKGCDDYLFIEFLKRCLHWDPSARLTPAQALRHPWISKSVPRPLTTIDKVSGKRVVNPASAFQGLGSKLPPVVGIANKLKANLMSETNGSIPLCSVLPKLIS
Put plainly: Inhibition of DYRK3 assessed as residual activity at 0.1 uM by Cherenkov counting relative to control in presence of 5 uM ATP. The procedure, abridged:
(§1)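 Single-concentration screen at 0.1 µM across a panel of 76 protein kinases. Each kinase was run at an ATP concentration approximating its ATP Km. Results are % mean residual activity versus control assays without compound (n = 3 ± SD).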

In experiment [4] the target is Rho-associated protein kinase 2 (Homo sapiens) (UniProt O75116). The experiment is described as follows: Inhibition of ROCK2 assessed as residual activity at 0.1 uM by Cherenkov counting relative to control in presence of 20 uM ATP. The procedure, abridged:
(§2)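 Single-concentration screen at 0.1 μM in a 76-kinase panel. ATP for each kinase was set near its Km for ATP. Residual activity is given as a percentage of control assays without compound, mean of n = 3 ± SD.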

The target of experiment [5] is Tyrosine-protein kinase Yes (Homo sapiens) (UniProt P07947). Put plainly: Inhibition of YES1 at 0.1 uM by Cherenkov counting in presence of 20 uM ATP. The procedure, abridged:
as §2

For experiment [6], the target named is T2, Serine/threonine-protein kinase BRSK2 (Homo sapiens) (UniProt Q8IWQ3).
T2 sequence (whole entry): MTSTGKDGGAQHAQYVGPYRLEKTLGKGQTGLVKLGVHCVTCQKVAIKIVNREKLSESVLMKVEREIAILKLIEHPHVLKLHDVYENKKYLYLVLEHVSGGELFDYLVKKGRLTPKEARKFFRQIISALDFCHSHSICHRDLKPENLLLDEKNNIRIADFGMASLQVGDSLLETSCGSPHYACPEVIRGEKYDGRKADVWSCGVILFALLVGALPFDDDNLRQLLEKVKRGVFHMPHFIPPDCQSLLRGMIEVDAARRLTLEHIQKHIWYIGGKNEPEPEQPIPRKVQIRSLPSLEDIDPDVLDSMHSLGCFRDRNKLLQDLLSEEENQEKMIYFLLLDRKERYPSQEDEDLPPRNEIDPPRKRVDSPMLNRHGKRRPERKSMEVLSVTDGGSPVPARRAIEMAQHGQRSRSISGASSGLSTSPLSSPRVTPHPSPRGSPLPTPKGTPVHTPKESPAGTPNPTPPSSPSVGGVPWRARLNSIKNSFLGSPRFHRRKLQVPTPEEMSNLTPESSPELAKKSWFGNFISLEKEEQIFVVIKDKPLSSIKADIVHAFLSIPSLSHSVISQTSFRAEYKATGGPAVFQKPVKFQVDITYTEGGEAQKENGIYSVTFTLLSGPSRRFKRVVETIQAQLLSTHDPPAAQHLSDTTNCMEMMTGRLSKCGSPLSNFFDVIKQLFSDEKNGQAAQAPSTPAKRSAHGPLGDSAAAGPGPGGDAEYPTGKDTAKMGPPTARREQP
The experiment is described as follows: Inhibition of BRSK2 assessed as residual activity at 0.1 uM by Cherenkov counting relative to control in presence of 50 uM ATP. The procedure, abridged: as §1

The target in experiment [7] is Maternal embryonic leucine zipper kinase (Homo sapiens) (UniProt Q14680). The experiment is described as follows: Inhibition of MELK assessed as residual activity at 0.1 uM by Cherenkov counting relative to control in presence of 50 uM ATP. The procedure, abridged:
(§3)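 Single-concentration selectivity screen at 0.1 μM against a panel of 76 protein kinases. Each kinase was run at an ATP level approximating its Km for ATP. Output is mean residual activity as % of the control assay without compound, n = 3 ± SD.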

Experiment [8] concerns the target T3, Serine/threonine-protein kinase Nek2 (Homo sapiens) (UniProt P51955).
T3 sequence (whole entry): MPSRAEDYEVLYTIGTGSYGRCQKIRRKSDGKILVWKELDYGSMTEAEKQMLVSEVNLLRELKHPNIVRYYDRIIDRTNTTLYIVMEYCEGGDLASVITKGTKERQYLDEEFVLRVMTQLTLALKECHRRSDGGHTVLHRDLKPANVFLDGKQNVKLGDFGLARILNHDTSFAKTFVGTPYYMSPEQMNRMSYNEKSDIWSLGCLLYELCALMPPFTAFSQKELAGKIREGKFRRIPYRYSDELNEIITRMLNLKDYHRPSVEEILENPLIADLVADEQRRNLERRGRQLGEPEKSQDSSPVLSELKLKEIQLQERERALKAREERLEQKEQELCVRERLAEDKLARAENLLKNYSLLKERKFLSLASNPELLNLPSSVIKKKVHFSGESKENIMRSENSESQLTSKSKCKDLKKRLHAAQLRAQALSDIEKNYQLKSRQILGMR
Put plainly: Inhibition of NEK2a assessed as residual activity at 0.1 uM by Cherenkov counting relative to control in presence of 50 uM ATP. An outline of the steps: as §3

In experiment [9] the target is Ephrin type-A receptor 2 (Homo sapiens) (UniProt P29317). The experiment is described as follows: Inhibition of EPHA2 assessed as residual activity at 0.1 uM by Cherenkov counting relative to control in presence of 50 uM ATP. The procedure, abridged:
as §1

Experiment [10] has as its target Glycogen synthase kinase-3 beta (Homo sapiens) (UniProt P49841). The experiment is described as follows: Inhibition of GSK3-beta assessed as residual activity at 0.1 uM by Cherenkov counting relative to control in presence of 5 uM ATP. The procedure, abridged:
as §1

Chain of Tyrosine-protein kinase CSK (Homo sapiens) (P41240 2-450 limits assumed): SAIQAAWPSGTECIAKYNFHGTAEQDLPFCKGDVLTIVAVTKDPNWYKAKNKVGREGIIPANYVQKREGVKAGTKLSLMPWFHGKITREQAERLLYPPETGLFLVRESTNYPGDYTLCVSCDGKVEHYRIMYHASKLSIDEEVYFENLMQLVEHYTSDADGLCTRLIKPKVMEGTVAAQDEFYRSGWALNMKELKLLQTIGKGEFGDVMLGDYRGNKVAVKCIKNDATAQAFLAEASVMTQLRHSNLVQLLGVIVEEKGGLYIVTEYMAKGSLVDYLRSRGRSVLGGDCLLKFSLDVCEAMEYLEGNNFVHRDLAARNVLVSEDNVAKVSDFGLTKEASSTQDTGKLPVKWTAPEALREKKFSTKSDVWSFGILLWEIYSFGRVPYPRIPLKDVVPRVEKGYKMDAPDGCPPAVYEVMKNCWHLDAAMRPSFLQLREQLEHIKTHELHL
Chain of Ephrin type-A receptor 2 (Homo sapiens) (P29317 whole entry): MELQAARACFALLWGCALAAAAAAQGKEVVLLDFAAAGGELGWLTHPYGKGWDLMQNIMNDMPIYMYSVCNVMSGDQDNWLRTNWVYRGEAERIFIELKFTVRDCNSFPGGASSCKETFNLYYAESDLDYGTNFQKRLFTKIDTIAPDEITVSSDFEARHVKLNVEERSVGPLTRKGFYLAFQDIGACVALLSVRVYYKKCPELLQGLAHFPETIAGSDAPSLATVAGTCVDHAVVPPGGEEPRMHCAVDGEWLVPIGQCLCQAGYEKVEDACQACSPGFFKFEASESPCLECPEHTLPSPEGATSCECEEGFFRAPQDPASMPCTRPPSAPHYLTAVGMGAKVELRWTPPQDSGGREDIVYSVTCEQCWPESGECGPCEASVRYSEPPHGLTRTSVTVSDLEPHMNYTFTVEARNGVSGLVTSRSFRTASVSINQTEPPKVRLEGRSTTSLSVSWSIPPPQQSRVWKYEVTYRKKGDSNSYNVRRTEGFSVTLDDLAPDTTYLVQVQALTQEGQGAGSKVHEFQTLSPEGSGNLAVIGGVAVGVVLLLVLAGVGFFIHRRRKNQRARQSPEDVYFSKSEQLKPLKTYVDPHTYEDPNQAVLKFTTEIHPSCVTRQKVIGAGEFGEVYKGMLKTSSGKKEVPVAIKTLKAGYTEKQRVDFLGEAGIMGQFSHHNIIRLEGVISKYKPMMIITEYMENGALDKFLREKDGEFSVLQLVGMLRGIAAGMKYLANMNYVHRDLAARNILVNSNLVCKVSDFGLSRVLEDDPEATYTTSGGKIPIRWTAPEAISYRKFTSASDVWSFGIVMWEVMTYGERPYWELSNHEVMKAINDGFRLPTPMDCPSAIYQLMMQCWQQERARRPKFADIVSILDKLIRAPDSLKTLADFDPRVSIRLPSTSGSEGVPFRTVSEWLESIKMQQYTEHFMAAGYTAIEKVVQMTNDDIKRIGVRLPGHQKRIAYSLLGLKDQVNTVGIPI
Chain of Maternal embryonic leucine zipper kinase (Homo sapiens) (Q14680 whole entry, looked up): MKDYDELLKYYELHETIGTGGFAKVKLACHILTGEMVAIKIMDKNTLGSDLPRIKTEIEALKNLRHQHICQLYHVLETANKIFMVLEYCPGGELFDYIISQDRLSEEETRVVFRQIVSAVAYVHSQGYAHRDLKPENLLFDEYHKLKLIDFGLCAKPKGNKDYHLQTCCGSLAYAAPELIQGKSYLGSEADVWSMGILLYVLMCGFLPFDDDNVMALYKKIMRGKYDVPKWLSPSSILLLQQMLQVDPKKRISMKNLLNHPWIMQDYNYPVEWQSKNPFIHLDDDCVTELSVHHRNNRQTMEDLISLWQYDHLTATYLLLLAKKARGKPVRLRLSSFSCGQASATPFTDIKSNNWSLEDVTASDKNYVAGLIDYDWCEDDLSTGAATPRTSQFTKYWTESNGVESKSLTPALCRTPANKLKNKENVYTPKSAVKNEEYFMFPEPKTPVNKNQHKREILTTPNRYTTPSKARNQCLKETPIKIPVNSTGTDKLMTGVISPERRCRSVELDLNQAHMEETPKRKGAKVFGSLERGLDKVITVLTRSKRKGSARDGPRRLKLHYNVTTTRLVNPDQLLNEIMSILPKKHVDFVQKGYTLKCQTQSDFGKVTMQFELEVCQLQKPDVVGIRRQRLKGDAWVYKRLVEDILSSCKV
Chain of Rho-associated protein kinase 2 (Homo sapiens) (O75116 whole entry, looked up): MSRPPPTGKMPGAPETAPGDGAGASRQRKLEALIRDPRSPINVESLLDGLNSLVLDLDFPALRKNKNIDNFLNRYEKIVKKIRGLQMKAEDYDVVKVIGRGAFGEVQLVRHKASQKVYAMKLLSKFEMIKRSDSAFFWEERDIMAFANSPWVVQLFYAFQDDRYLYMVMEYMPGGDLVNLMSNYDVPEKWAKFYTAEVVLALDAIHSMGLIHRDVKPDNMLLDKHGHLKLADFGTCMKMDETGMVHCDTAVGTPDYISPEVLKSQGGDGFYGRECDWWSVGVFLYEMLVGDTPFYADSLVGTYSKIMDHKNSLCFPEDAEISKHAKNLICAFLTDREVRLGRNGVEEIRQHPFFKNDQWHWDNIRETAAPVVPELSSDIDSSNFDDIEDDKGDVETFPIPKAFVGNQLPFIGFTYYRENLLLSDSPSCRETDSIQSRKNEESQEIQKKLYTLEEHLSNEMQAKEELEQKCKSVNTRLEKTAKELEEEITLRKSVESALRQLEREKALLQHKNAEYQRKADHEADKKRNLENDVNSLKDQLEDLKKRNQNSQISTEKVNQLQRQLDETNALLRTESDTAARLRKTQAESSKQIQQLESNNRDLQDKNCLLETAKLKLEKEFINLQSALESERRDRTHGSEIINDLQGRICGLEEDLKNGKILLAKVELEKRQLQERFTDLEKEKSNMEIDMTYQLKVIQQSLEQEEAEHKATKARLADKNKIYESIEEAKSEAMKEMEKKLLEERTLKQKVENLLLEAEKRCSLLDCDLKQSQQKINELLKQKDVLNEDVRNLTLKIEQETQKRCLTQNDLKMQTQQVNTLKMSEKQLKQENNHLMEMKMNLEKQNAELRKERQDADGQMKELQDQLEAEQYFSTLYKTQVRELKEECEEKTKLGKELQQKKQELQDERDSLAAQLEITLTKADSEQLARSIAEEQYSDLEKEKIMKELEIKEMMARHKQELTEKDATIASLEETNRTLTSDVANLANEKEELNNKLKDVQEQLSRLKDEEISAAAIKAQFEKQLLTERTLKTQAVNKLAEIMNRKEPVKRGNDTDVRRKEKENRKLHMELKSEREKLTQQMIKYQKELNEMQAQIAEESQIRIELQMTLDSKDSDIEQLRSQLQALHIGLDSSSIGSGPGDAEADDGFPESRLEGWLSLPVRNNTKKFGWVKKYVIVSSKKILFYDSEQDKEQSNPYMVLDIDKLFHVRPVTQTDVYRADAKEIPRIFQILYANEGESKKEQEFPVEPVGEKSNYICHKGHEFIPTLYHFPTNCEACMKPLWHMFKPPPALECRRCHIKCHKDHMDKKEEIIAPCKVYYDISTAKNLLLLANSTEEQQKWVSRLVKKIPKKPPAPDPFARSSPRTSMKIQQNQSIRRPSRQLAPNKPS
Chain of Tyrosine-protein kinase Yes (Homo sapiens) (P07947 2-543 limits assumed): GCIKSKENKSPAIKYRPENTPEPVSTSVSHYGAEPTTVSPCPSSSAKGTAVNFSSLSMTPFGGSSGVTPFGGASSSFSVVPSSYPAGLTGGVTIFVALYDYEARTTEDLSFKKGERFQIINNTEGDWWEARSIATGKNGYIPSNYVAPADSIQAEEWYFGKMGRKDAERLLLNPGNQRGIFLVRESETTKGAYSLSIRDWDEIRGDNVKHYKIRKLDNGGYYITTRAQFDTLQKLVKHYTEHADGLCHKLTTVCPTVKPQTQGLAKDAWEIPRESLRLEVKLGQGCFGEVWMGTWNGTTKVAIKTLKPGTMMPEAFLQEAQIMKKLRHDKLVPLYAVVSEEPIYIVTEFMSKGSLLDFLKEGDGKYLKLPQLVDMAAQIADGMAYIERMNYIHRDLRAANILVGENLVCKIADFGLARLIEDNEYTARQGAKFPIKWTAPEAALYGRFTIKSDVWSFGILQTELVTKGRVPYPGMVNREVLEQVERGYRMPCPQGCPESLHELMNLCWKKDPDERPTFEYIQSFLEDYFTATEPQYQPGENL

For the compound `CC(C)c1noc(-c2ccc(F)cc2)c1-c1ccncc1`, the Activity in experiment [1] came out at 95%; in experiment [2] it was 92%.
For `CC(C)c1onc(-c2ccc(F)cc2)c1-c1ccncc1`, the Activity was 87% in [1] and 95% in [2].
Consider `COc1ccc(/C=C/C(=O)Nc2cc(-c3[nH]c(SC)nc3-c3ccc(F)cc3)ccn2)c(OC)c1`, for which the Activity amounted to 104% in experiment [3]; 81% in experiment [4]; 86% in experiment [6]; 81% in experiment [7]; 91% in experiment [8]; 97% in experiment [9]. In addition, the Activity in experiment [10] worked out at 81%. Also, the inhibition (commonly the change of the read-out against control, counted positive when it falls) in [5] amounted to 76%.
Consider `COc1ccc(/C=C/C(=O)Nc2cc(-c3[nH]c([S+](C)[O-])nc3-c3ccc(F)cc3)ccn2)c(OC)c1` (stereo not given), for which the Activity in experiment [3] came to 90%; in [4], 88%; in experiment [6] it was 97%; in experiment [7], 92%; in experiment [8] it was 92%; in experiment [9], 95%. Moreover, the Activity in experiment [10] turned out to be 101%. Also, in [5], the inhibition was 86%.
